In brackets after ≈: the same amount, converted by molar mass.

The nature of series [1]: Metabolic stability in human liver microsomes after 30 mins by LC-MS/MS analysis. Particulars: read-out: Stability. Type of series: ADME. The procedure, abridged: (§1)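 Test compounds were incubated 30 min with liver microsomes (human or mouse, per line), and values are reported as % metabolic stability after 30 min.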
A general note: Liver microsomes are vesicles of endoplasmic reticulum, rich in cytochrome P450 enzymes.

For series [2], the system named is Candida tropicalis. Briefly: Antifungal activity against Candida tropicalis ATCC 750 after 72 hrs by broth microdilution method. Particulars: ATCC 750, 72 h. It counts as functional. In outline: (§2)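 CLSI broth microdilution against yeasts (M27-A3) and filamentous fungi (M38-A2). Read-outs: IC50 (concentration giving 50% growth inhibition), MIC, and MFC (minimum fungicidal concentration), all in μg/mL. Assay done twice in triplicate.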
(Broth dilution looks for growth in wells or tubes with falling amounts of substance.)

Series [3] in a line: Metabolic stability in mouse liver microsomes after 30 mins by LC-MS/MS analysis. Particulars: read-out: Stability. Type of series: ADME. In outline: as §1
The subject of series [4] is Candida albicans. The series is described as follows: Antifungal activity against Candida albicans ATCC 24433 after 72 hrs by broth microdilution method. It counts as functional. Particulars: ATCC 24433, 72 h. The procedure, abridged:
as §2

For series [5], the system named is Aspergillus niger. Briefly: Antifungal activity against Aspergillus niger ATCC 10578 after 72 hrs by broth microdilution method. Type of series: functional. Particulars: ATCC 10578, 72 h. The procedure, abridged: as §2
In series [6] the test system is Cryptococcus neoformans. The series is described as follows: Antifungal activity against Cryptococcus neoformans ATCC 34664 after 72 hrs by broth microdilution method. Particulars: ATCC 34664, 72 h. It counts as functional. The procedure, abridged: as §2
The test system of series [7] is Nakaseomyces glabratus. Briefly: Antifungal activity against Candida glabrata NCYC 388 after 24 to 36 hrs by broth microdilution method. Type of series: functional, organism-based. The procedure, abridged: as §2
In series [8] the test system is Cryptococcus neoformans. The series is described as follows: Antifungal activity against Cryptococcus neoformans ATCC 34664 after 24 to 36 hrs by broth microdilution method. Type of series: functional, organism-based. The procedure, abridged:
as §2

The test system of series [9] is Aspergillus niger. Briefly: Antifungal activity against Aspergillus niger ATCC 10578 after 48 hrs by broth microdilution method. Particulars: ATCC 10578, 48 h. It counts as functional, organism-based. In outline:
as §2

For series [10], the system named is Candida tropicalis. Briefly: Antifungal activity against Candida tropicalis ATCC 750 after 24 to 36 hrs by broth microdilution method. It counts as functional, organism-based. The procedure, abridged:
as §2

Series [11] can be described thus: Toxicity in human RBC assessed as hemolysis upto 128 ug/ml. Particulars: erythrocyte. Type of series: cell-based.
Series [12] relates to Candida albicans. Briefly: Antifungal activity against Candida albicans ATCC 24433 after 24 to 36 hrs by broth microdilution method. Type of series: functional, organism-based. In outline:
as §2

For series [13], the system named is Nakaseomyces glabratus. Briefly: Antifungal activity against Candida glabrata NCYC 388 after 72 hrs by broth microdilution method. Type of series: functional. Particulars: NCYC 388, 72 h. The procedure, abridged: as §2
For series [14], the system named is Candida albicans. Briefly: Antifungal activity against Candida albicans ATCC 10231 after 24 to 36 hrs by broth microdilution method. It counts as functional, organism-based. In outline:
as §2

Series [15] has as its system Candida albicans. The series is described as follows: Antifungal activity against Candida albicans ATCC 10231 after 72 hrs by broth microdilution method. Type of series: functional. Particulars: ATCC 10231, 72 h. The procedure, abridged:
as §2

Series [16] can be described thus: Toxicity in human RBC assessed as partial hemolysis at 256 ug/ml. Type of series: cell-based. Particulars: erythrocyte.

For `CC(Cc1ccc([Si](C)(C)C)cc1)CN1CC[Si](C)(C)CC1` (configuration not stated), the remaining at 0.5 h was found to be 44.5% in [1] and 17.3% in series [3]. For the same compound, the MFC against Candida tropicalis [2] was above 256 µg/mL; in the series on Candida albicans [4], 8 µg/mL (≈ 24 µM); with Aspergillus niger [5], above 256 µg/mL; in the series with Cryptococcus neoformans [6], 64 µg/mL (≈ 192 µM); against Nakaseomyces glabratus [13], 16 µg/mL (≈ 48 µM); in the series on Candida albicans [15], 4 µg/mL (≈ 12 µM). The IC50 in the series with Nakaseomyces glabratus [7] turned out to be 1.75 µg/mL (≈ 5.24 µM); with Cryptococcus neoformans [8] it was 1.98 µg/mL (≈ 5.93 µM); in the series on Aspergillus niger [9] it was 0.5 µg/mL (≈ 1.5 µM); with Candida tropicalis [10], 44.8 µg/mL (≈ 134 µM); in the series on Candida albicans [12] it was 1.25 µg/mL (≈ 3.75 µM); with Candida albicans [14], 0.45 µg/mL (≈ 1.35 µM). Moreover, the MIC turned out to be 8 µg/mL (≈ 24 µM) with Nakaseomyces glabratus [7]; 8 µg/mL (≈ 24 µM) in the series on Cryptococcus neoformans [8]; 2 µg/mL (≈ 5.99 µM) against Aspergillus niger [9]; 64 µg/mL (≈ 192 µM) against Candida tropicalis [10]; 4 µg/mL (≈ 12 µM) in the series with Candida albicans [12]; 1 µg/mL (≈ 3 µM) in the series on Candida albicans [14]. In series [11], the Activity result is listed as “Non-toxic”.
Take `CC(Cc1ccc([Si](C)(C)C)cc1)CN1CCC(O)CC1` (configuration not stated): the Activity entry in [16] is “Toxic”; in series [11] it was “Non-toxic”. Also, the MFC was found to be 256 µg/mL (≈ 838 µM) in the series with Candida tropicalis [2]; 2 µg/mL (≈ 6.55 µM) against Candida albicans [4]; 256 µg/mL (≈ 838 µM) with Aspergillus niger [5]; 16 µg/mL (≈ 52.4 µM) against Cryptococcus neoformans [6]; 8 µg/mL (≈ 26.2 µM) with Nakaseomyces glabratus [13]; 4 µg/mL (≈ 13.1 µM) in the series with Candida albicans [15]. Moreover, the IC50 came to 0.196 µg/mL (≈ 0.641 µM) with Nakaseomyces glabratus [7]; 0.93 µg/mL (≈ 3.04 µM) with Cryptococcus neoformans [8]; 0.25 µg/mL (≈ 0.818 µM) with Aspergillus niger [9]; 0.198 µg/mL (≈ 0.648 µM) in the series with Candida tropicalis [10]; 0.396 µg/mL (≈ 1.3 µM) in the series with Candida albicans [12]; 0.19 µg/mL (≈ 0.622 µM) in the series on Candida albicans [14]. Also, the MIC came to 0.5 µg/mL (≈ 1.64 µM) in the series with Nakaseomyces glabratus [7]; 2 µg/mL (≈ 6.55 µM) in the series with Cryptococcus neoformans [8]; 0.5 µg/mL (≈ 1.64 µM) in the series with Aspergillus niger [9]; 4 µg/mL (≈ 13.1 µM) against Candida tropicalis [10]; 1 µg/mL (≈ 3.27 µM) in the series with Candida albicans [12]; 0.25 µg/mL (≈ 0.818 µM) in the series on Candida albicans [14].
Consider `CC(CNC1CCN(C)CC1)Cc1ccc([Si](C)(C)C)cc1` (configuration not stated), for which the Activity result in series [16] is reported as “Toxic”; in series [11], “Non-toxic”. Moreover, the MFC in the series on Candida tropicalis [2] is 256 µg/mL (≈ 804 µM); in the series with Candida albicans [4], 8 µg/mL (≈ 25.1 µM); against Aspergillus niger [5], above 256 µg/mL; in the series on Cryptococcus neoformans [6], 16 µg/mL (≈ 50.2 µM); in the series on Nakaseomyces glabratus [13], 16 µg/mL (≈ 50.2 µM); against Candida albicans [15], 2 µg/mL (≈ 6.28 µM). Besides, the IC50 in the series with Nakaseomyces glabratus [7] came to 5.92 µg/mL (≈ 18.6 µM); with Cryptococcus neoformans [8], 6.9 µg/mL (≈ 21.7 µM); in the series with Aspergillus niger [9] it was 4.5 µg/mL (≈ 14.1 µM); in the series on Candida tropicalis [10] it was 1.5 µg/mL (≈ 4.71 µM); in the series with Candida albicans [12], 5.13 µg/mL (≈ 16.1 µM); in the series on Candida albicans [14], 1.59 µg/mL (≈ 4.99 µM). Also, the minimum inhibitory concentration (MIC) is 8 µg/mL (≈ 25.1 µM) with Nakaseomyces glabratus [7]; 16 µg/mL (≈ 50.2 µM) against Cryptococcus neoformans [8]; 8 µg/mL (≈ 25.1 µM) against Aspergillus niger [9]; 64 µg/mL (≈ 201 µM) against Candida tropicalis [10]; 8 µg/mL (≈ 25.1 µM) in the series on Candida albicans [12]; 2 µg/mL (≈ 6.28 µM) in the series on Candida albicans [14].
Take `CC(Cc1ccc(C(C)(C)C)cc1)CN1CCCCC1` (configuration not stated) [FENPROPIDIN]: the remaining at 0.5 h in [1] is 34.4%; in series [3] it was 1.1%. Further, the minimum fungicidal concentration (MFC) in the series with Candida tropicalis [2] was 256 µg/mL (≈ 936 µM); against Candida albicans [4] it was 0.5 µg/mL (≈ 1.83 µM); against Aspergillus niger [5] it was 128 µg/mL (≈ 468 µM); against Cryptococcus neoformans [6] it was 32 µg/mL (≈ 117 µM); in the series with Nakaseomyces glabratus [13] it was 16 µg/mL (≈ 58.5 µM); in the series with Candida albicans [15], 2 µg/mL (≈ 7.31 µM). Further, the IC50 in the series on Nakaseomyces glabratus [7] was found to be 0.1 µg/mL (≈ 0.366 µM); in the series with Cryptococcus neoformans [8], 0.22 µg/mL (≈ 0.804 µM); in the series with Aspergillus niger [9], 16 µg/mL (≈ 58.5 µM); with Candida tropicalis [10], 0.125 µg/mL (≈ 0.457 µM); with Candida albicans [12], 0.19 µg/mL (≈ 0.695 µM); with Candida albicans [14], 0.27 µg/mL (≈ 0.987 µM). Besides, the MIC against Nakaseomyces glabratus [7] is 0.5 µg/mL (≈ 1.83 µM); against Cryptococcus neoformans [8], 1 µg/mL (≈ 3.66 µM); in the series on Aspergillus niger [9] it was 32 µg/mL (≈ 117 µM); with Candida tropicalis [10], 4 µg/mL (≈ 14.6 µM); against Candida albicans [12], 0.25 µg/mL (≈ 0.914 µM); in the series with Candida albicans [14] it was 1 µg/mL (≈ 3.66 µM). Further, in series [11], the Activity result was “Non-toxic”.

As usually defined, the MFC is the lowest tested concentration that kills the fungus rather than only halting it. Low readings indicate greater fungicidal potency, high ones weaker fungicidal potency. As usually defined, the IC50 is the concentration needed to halve the response being measured. A high value points to weaker potency in that assay. The MIC is the least concentration at which growth counts as inhibited. Higher therefore signals a less susceptible organism.

These data come from ChEMBL document CHEMBL3751707, “Silicon Incorporated Morpholine Antifungals: Design, Synthesis, and Biological Evaluation” (ACS Med Chem Lett, 2015).
